# Source: PubChem (several laboratories)
# NPY Y2 blocker: NPY-Y2 (human) receptor antagonism. actives 0.99% (n = 140,000). AID 793. inhibition, % at 2.7 µM. P49146. NPY-Y2 expressing cells, antagonist mode; in the data active means inhibition above about 17%
# NPY2 pot ag: potentiators or agonists of human neuropeptide Y receptor Y2; P49146; cells expressing NPY-Y2, potentiator/agonist read-out; activation, % at 3.6 µM; actives 0.45% (n = 220,000); in the data active means activation above about 27%;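 further: cells stimulated with NPY near EC25 plus isoproterenol at EC100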
# NPY-Y1 PAM-ag: potentiates or activates human NPY-Y1 receptor; P25929; actives 0.37% (n = 220,000); activation, % at 3.6 µM; NPY-Y1 expressing cells, potentiator/agonist activation; in the data active means activation above about 33%, passing the limit was not always enough;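 further: cells stimulated with NPY at EC10 then isoproterenol at EC100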
# NPY Y1 blocker: blocks the human neuropeptide Y Y1 receptor. P25929. HEK293-CNG Y1 cells, membrane potential fluorescence; NPY at EC95, then isoproterenol. inhibition, % at 3.6 µM. actives 1% (n = 200,000). AID 1040;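 active means inhibition above the campaign mean inhibition of all tested compounds plus 3 SD, cut at about 20% in these data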
#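 Test system – HEK293 Y1/CNG channel cell line · Also added – NPY agonist 25 nM, then isoproterenol 1 µM plus Ro 20-1724 25 µM · Compound dosing – one concentration, 3.6 µM, in 0.4% DMSO · Schedule – compound incubation 1 h at room temperature, readout 45 min post-stimulation · Technique – fluorescence, membrane potential probe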
# EP2 mod: modulates human prostaglandin E2 receptor EP2 signaling | EP2-expressing cells, cAMP HTRF FRET, PGE2 co-stimulation | actives 0.83% (n = 260,000) | induction, % at 25 µM | AID 940 | P43116;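 active means compounds whose cAMP rise, as percent of the full-agonist control response, exceeds 60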;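 further: rat C6 glioma line stably carrying human EP2 under a CMV promoter; the protocol text gives 20 µM as final concentration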
# Target sequence (P43116 whole entry, looked up): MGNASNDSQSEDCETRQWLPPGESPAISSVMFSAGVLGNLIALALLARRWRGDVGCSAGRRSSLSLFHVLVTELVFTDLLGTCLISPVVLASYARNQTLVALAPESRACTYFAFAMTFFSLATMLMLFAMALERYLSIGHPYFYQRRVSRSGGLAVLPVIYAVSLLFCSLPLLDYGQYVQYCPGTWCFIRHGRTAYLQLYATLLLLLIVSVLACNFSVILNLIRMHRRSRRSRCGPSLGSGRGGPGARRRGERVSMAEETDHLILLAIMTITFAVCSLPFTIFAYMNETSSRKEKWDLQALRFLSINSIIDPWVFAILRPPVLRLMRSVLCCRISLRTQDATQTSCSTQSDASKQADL
# EP2 antag: inhibitors of human EP2 prostaglandin E2 receptor | P43116 | C6 glioma cells expressing human EP2, cAMP TR-FRET; cells stimulated with saturating PGE2 | inhibition, % at 25 µM | actives 0.52% (n = 260,000);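 active means percent inhibition above 40 after rounding to a whole number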;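 further: rat C6 glioma host cells with rolipram phosphodiesterase inhibitor present; the protocol text gives 20 µM as final concentration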
# A number is an active result; . = inactive; / = not tested or not shown; ! = repeats disagree. The list is not random: actives were taken first. Their share in the collection is about 2.8%.
SMILES,NPY Y2 blocker,NPY2 pot ag,NPY-Y1 PAM-ag,NPY Y1 blocker,EP2 mod,EP2 antag
COc1ccc(N=Nc2ccc(O)c3ncccc23)cc1,/,.,.,/,.,.
CCOc1ccccc1NC(=O)CSc1nc(Cc2ccccc2)nc2ccccc12,/,/,/,/,78.5,.
CN1CCN(c2ccc(NC(=O)c3sc4ccccc4c3Cl)cc2)CC1,/,.,.,.,.,.
COc1ccc(C2(C)NC(=O)N(CC(=O)Nc3ccc(-c4nc5ccc(C)cc5s4)cc3)C2=O)cc1 (centres undefined),/,56,39,.,.,.
CC1(C(=O)NCc2nc(-c3ccccc3Cl)no2)CC(c2ccccc2)=NO1 (centres undefined),/,/,/,/,.,.
CCOC(=O)C1=C(N)N2C(=O)C(C)SC2=C(C(=O)OCC)C1c1ccc(O)cc1 (centres undefined),/,.,.,/,.,.
Cc1ccc(C)c(NC(=O)CSc2nnnn2-c2ccc3c(c2)OCCO3)c1,/,/,/,/,.,.
Cc1c(C(=O)Oc2cccc3ccccc23)cnn1-c1ccccc1,18.1,.,.,.,.,.
CCOC(=O)Nc1nc(-c2ccccc2)c(C(=O)c2ccc(Cl)cc2)s1,20.1,.,.,40.0,.,.
O=C(CN1CCCCCC1)Nc1ccc(S(=O)(=O)N2CCCCCC2)cc1,/,/,/,/,.,.
Oc1cc(O)c2c(c1)O[C@@H](c1ccc(O)c(O)c1)[C@H](O[C@@]1(c3cc(O)c(O)c(O)c3)Oc3cc(O)cc(O)c3[C@H](O)[C@H]1O)C2,/,/,/,/,.,57
CCOc1ccc(-c2nc(N)sc2CC)cc1,/,/,/,/,.,.
Cc1ccc(S(=O)(=O)Nc2ccc(S(=O)(=O)NC(C)(C)C)cc2)cc1,.,.,.,.,.,.
CCCCC[C@H](O)/C=C/C1=C(CCCCCCC(=O)O)C(=O)CC1,.,.,.,.,89,.
O=C(NCc1ccccc1)c1ccc(=O)[nH]n1,.,.,.,.,.,.
Cc1ccc2cc(C(c3nnnn3C(C)(C)C)N(Cc3ccccc3)Cc3cccs3)c(=O)[nH]c2c1 (centres undefined),/,/,/,/,.,.
CC(C)NCC(O)COc1cccc2ccccc12 (centres undefined),/,/,/,/,.,.
Cc1cc2c(C)nc(-c3ccccc3)nc2o1,.,.,.,.,.,.
Cc1cc(NC(=O)CSc2nc(C3CC3)nc3sc4c(c23)CCCC4)no1,/,/,/,/,.,47
Cc1[nH]nc2c1C(c1ccc(-c3ccc(Cl)cc3Cl)o1)C(C#N)=C(N)O2 (centres undefined),/,/,/,/,.,.
CCN1/C(=C/c2ccc3cc(C)ccc3[n+]2CC)Sc2cc(C)ccc21,/,.,.,.,.,80.3
CSc1nc2ccccc2n1CC(=O)Nc1cc(C(F)(F)F)ccc1N1CCOCC1,23,.,.,24,.,.
CCC(C)(C)n1nnnc1C(c1ccncc1)N1CCC(C)CC1 (centres undefined),.,.,.,.,.,.
COC(=O)c1ccc(C2C(C(=O)OC(C)C)=C(N)OC3=C2C(=O)CC(C)(C)C3)cc1 (centres undefined),/,/,/,/,65,.
Cc1ccc(C(C(=O)NC2CCCC2)N(Cc2ccc3c(c2)OCO3)C(=O)Cc2cccs2)cc1 (centres undefined),22,.,.,.,.,.
SMILES,NPY Y2 blocker,NPY2 pot ag,NPY-Y1 PAM-ag,NPY Y1 blocker,EP2 mod,EP2 antag
CCOC(=O)C1(C)/C(=N/Nc2ccc(Cl)cc2)C(=O)C(=O)N1c1ccccc1 (centres undefined),.,.,.,.,61.2,.
CC1(C)C2CCC1(CS(=O)(=O)N1CCOCC1)C(=O)C2 (centres undefined),.,.,.,.,.,96.3
Cc1ccc2nc(N3C(=O)C(O)=C(C(=O)c4ccco4)C3c3ccc(O)cc3)sc2c1 (centres undefined),/,/,/,/,.,.
CC(=O)NCCc1c[nH]c2ccc(OCC(O)CNC(C)(C)C)cc12 (centres undefined),/,57,81,/,.,.
CCN1C(=O)C(CC(=O)Nc2ccc(OC)cc2)N(CCc2ccccc2)C1=S (centres undefined),/,.,.,.,.,.
CCN(CC)S(=O)(=O)c1ccc(Cl)c(NC(=O)c2ccccc2C)c1,.,.,.,.,63,.
COc1ccc2[nH]c(=O)c(CN(C3CCCCC3)C(c3nnnn3C3CCCCC3)C(C)C)cc2c1 (centres undefined),/,/,/,/,.,.
CCS(=O)(=O)N1Cc2ccccc2CC1C(=O)Nc1ncc(C)s1 (centres undefined),/,.,.,.,.,.
O=C(c1cc(-c2ccccn2)nc2ccc(Br)cc12)N1CCN(S(=O)(=O)c2ccccc2)CC1,/,.,.,.,.,.
CCOC(=O)C1(Cc2cccc(OC)c2)CCN(Cc2cccc3c2OCO3)CC1,/,.,.,21,.,.
Oc1cc(O)c2c(c1)O[C@H](c1ccc(O)c(O)c1)[C@@H](O)[C@@H]2c1c(O)cc(O)c2c1O[C@@H](c1ccc(O)c(O)c1)[C@H](O)C2,/,/,/,/,.,51
O=C(NC1CCCCC1)C(c1ccco1)N(Cc1ccc2c(c1)OCO2)C(=O)Cc1cccs1 (centres undefined),/,/,/,/,87,.
